Measured values: PubChem BioAssay AID504588 (Broad Institute, 2011)

Tested on: U2OS HRE-luciferase reporter, luminescence
Test: activators of HIF pathway HRE-luciferase reporter, dose response, U2OS cells, luminescence, dry powder, set 10 (AID 504588)
Outline: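 Assay system: human U2OS osteosarcoma cells stably expressing 3×HRE-driven luciferase reporter. Input: 6,000 cells per well. Schedule: 24 h compound exposure at 37 °C, 5% CO2, 21% O2. Measured by: Steady-Glo luminescence. Compound dosing: 3-fold dilution series.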

Compound | AC40 [nM]
CC(C)(C)c1ccc(CNc2nc(-c3ccccn3)nnc2-c2ccccc2)cc1 | 447
c1ccc(-c2ccc(CNc3nc(-c4ccccn4)nnc3-c3ccccc3)cc2)cc1 | 360
CC(C)(C)CCNc1nc(-c2ccccn2)nnc1-c1ccccc1 | 940
Clc1cccc(CNc2nc(-c3ccccn3)nnc2-c2ccccc2)c1 | 1310
c1ccc(CCNc2nc(-c3ccccn3)nnc2-c2ccccc2)cc1 | 2520
c1ccc(-c2cccc(CNc3nc(-c4ccccn4)nnc3-c3ccccc3)c2)cc1 | 721
